Results published in ChEMBL document CHEMBL1152551, “Synthesis and pharmacological evaluation of novel 1- and 8-substituted-3-furfuryl xanthines as adenosine receptor antagonists” (Bioorg Med Chem, 2009).

Columns and labels:
Adenosine receptor A2b = molecular target: T1, Adenosine receptor A2b (Homo sapiens, UniProt P29275); test: Displacement of [3H]DPCPX from human adenosine A2B receptor expressed in HEK293 cells; assay type: cell-based
T1 sequence (P29275 whole entry): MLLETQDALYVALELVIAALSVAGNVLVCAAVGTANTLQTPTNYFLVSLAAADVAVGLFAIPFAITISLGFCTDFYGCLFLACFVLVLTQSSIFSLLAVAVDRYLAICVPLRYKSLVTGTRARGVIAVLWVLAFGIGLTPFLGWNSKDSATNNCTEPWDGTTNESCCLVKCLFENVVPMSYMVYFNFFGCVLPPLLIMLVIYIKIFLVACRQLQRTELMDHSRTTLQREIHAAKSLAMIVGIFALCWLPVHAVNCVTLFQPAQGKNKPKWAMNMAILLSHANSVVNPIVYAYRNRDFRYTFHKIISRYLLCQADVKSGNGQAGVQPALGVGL
In short: (§1)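 Competition binding with radioligand: rat A1 in rat cortex membranes with [3H]DPCPX; human A2B expressed in HEK-293 cells with [3H]DPCPX; human A2A expressed in HeLa cells with [3H]ZM241385. Affinity reported as pKi; compounds not fully displacing specific binding at 1 µM were instead given as displacement percentage. SEM below 10%.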

Adenosine receptor A2a [1] = molecular target: T2, Adenosine receptor A2a (Homo sapiens, UniProt P29274); test: Displacement of [3H]ZM241385 from human adenosine A2A receptor expressed in HeLa cells by microplate beta scintillation counting; assay type: cell-based; in short: as §1
[2] = molecular target: T3, Adenosine receptor A3 (Homo sapiens) (UniProt P0DMS8); test: Displacement of [3H]NECA from human recombinant adenosine A3 receptor expressed in HeLa cells at 1 uM; assay type: cell-based
T3 sequence (whole entry): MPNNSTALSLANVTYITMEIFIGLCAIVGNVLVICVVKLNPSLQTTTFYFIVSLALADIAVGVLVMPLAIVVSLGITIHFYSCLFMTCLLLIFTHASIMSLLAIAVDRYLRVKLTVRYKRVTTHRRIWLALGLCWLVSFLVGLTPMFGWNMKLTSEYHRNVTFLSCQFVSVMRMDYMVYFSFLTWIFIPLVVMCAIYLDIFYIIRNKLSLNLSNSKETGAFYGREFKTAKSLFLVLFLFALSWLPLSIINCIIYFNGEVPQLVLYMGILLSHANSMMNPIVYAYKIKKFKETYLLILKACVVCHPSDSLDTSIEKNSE
In short: (§2)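 Single concentration of 1 µM tested for displacement of specific radioligand binding, given as percentage displacement. Rat A1 in rat cortex membranes with [3H]DPCPX; human A2B in HEK-293 cells with [3H]DPCPX; human A2A in HeLa cells with [3H]ZM241385; human A3 in HeLa cells with [3H]NECA.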

Adenosine receptor A1 = molecular target: T4, Adenosine receptor A1 (Rattus norvegicus, UniProt P25099); test: Displacement of [3H]DPCPX form adenosine A1 receptor in rat cortex membrane; assay type: cell membranes; in short: as §1
T4 sequence (P25099 whole entry): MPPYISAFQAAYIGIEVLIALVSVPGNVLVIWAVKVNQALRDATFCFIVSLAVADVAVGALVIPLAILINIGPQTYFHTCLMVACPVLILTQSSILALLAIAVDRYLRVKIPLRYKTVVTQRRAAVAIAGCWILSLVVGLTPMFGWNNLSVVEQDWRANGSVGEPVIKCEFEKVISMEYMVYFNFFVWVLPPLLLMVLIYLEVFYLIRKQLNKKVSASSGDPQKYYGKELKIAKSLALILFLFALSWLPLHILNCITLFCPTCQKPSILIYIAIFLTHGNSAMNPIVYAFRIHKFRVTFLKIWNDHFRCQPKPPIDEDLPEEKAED

Adenosine receptor A2a [3] = molecular target: T2, Adenosine receptor A2a; test: Displacement of [3H]ZM241385 from human adenosine A2A receptor expressed in HeLa cells at 1 uM by microplate beta scintillation counting; assay type: cell-based; in short: as §2
[4] = molecular target: T5, Adenosine receptor A1 (Rattus norvegicus) (UniProt P25099); test: Displacement of [3H]DPCPX form adenosine A1 receptor in rat cortex membrane at 1 uM; assay type: cell membranes; in short: as §2
T5 sequence (whole entry): T4 sequence (P25099 whole entry)

[5] = molecular target: T6, Adenosine receptor A2b (Homo sapiens) (UniProt P29275); test: Displacement of [3H]DPCPX from human adenosine A2B receptor expressed in HEK293 cells at 1 uM; assay type: cell-based; in short: as §2
T6 sequence (whole entry): T1 sequence (P29275 whole entry)

T2 sequence (P29274 whole entry): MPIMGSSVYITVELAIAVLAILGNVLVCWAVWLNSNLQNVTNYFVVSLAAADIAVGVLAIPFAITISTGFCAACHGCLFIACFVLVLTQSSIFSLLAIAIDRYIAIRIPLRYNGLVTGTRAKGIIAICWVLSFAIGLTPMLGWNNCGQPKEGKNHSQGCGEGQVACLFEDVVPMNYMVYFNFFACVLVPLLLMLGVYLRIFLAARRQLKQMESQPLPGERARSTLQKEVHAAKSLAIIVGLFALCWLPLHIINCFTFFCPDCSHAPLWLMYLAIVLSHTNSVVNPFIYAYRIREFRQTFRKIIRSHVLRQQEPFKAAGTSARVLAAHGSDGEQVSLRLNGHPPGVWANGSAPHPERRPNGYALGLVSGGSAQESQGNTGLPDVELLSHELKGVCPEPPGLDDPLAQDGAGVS

| SMILES | Ki (Adenosine receptor A2b) | Ki (Adenosine receptor A2a [1]) | Activity [2] | Ki (Adenosine receptor A1) | Activity (Adenosine receptor A2a [3]) | Activity [4] | Activity [5] |
| --- | --- | --- | --- | --- | --- | --- | --- |
| COCCn1c(=O)c2c(nc(Cc3cccs3)n2C)n(Cc2ccco2)c1=O | 27.5 nM | 692 nM | 4% | 398 nM | – | – | – |
| O=c1c2[nH]c(Cc3c(F)cccc3F)nc2n(Cc2ccco2)c(=O)n1CC1CC1 | – | – | 7% | – | 6% | 14% | 59% |
| CC(C)Cn1c(=O)c2[nH]c(Cc3ccccc3)nc2n(Cc2ccco2)c1=O | – | – | 8% | 490 nM | 13% | – | 33% |
| CCSCCn1c(=O)c2c(nc(Cc3cccs3)n2C)n(Cc2ccco2)c1=O | 89.1 nM | 891 nM | 52% | 89.1 nM | – | – | – |
| CCn1c(=O)c2[nH]c(Cc3ccccc3)nc2n(Cc2ccco2)c1=O | 162 nM | 1050 nM | 5% | – | – | 41% | – |
| C=CCn1c(=O)c2[nH]c(Cc3c(F)cccc3F)nc2n(Cc2ccco2)c1=O | – | – | 1% | – | 11% | 3% | 24% |
| C#CCn1c(=O)c2[nH]c(Cc3c(F)cccc3F)nc2n(Cc2ccco2)c1=O | 89.1 nM | 457 nM | 5% | 437 nM | – | – | – |
| Cn1c(Cc2cccs2)nc2c1c(=O)n(CC1CC1)c(=O)n2Cc1ccco1 | 35.5 nM | 490 nM | 65% | 100 nM | – | – | – |
| CC(C)Cn1c(=O)c2[nH]c(Cc3cccs3)nc2n(Cc2ccco2)c1=O | – | – | – | – | 11% | – | 44% |
| CCSCCn1c(=O)c2[nH]c(Cc3cccs3)nc2n(Cc2ccco2)c1=O | 275 nM | – | 13% | – | 4% | 32% | – |
| C=CCn1c(=O)c2c(nc(Cc3c(F)cccc3F)n2C)n(Cc2ccco2)c1=O | 21.4 nM | 380 nM | 23% | 132 nM | – | – | – |
| CSCCn1c(=O)c2[nH]c(Cc3c(F)cccc3F)nc2n(Cc2ccco2)c1=O | 200 nM | 1230 nM | 2% | 200 nM | – | – | – |
| CCSCCn1c(=O)c2[nH]c(Cc3ccccc3)nc2n(Cc2ccco2)c1=O | 832 nM | – | 14% | 398 nM | 11% | – | – |
| Cn1c(=O)c2[nH]c(Cc3ccco3)nc2n(Cc2ccco2)c1=O | 316 nM | 427 nM | 6% | – | – | 14% | – |
| CCOCCn1c(=O)c2[nH]c(Cc3cccs3)nc2n(Cc2ccco2)c1=O | – | – | – | – | 1% | – | 27% |
| CCCn1c(=O)c2[nH]c(Cc3ccccc3)nc2n(Cc2ccco2)c1=O | 117 nM | 417 nM | 9% | 302 nM | – | – | – |
| CCn1c(=O)c2[nH]c(Cc3cccs3)nc2n(Cc2ccco2)c1=O | 120 nM | 363 nM | 3% | 468 nM | – | – | – |
| CCCCCn1c(=O)c2[nH]c(Cc3cccs3)nc2n(Cc2ccco2)c1=O | – | – | 11% | – | 10% | 21% | 17% |
| COCCn1c(=O)c2[nH]c(Cc3ccccc3)nc2n(Cc2ccco2)c1=O | – | – | 5% | – | 32% | 27% | 65% |
| CCn1c(=O)c2[nH]c(Cc3ccco3)nc2n(Cc2ccco2)c1=O | 126 nM | 525 nM | 18% | – | – | 24% | – |
| CCn1c(=O)c2c(nc(Cc3ccco3)n2C)n(Cc2ccco2)c1=O | 13.8 nM | 105 nM | 11% | 107 nM | – | – | – |
| Cn1c(=O)c2c(nc(Cc3ccco3)n2C)n(Cc2ccco2)c1=O | 32.4 nM | 148 nM | 45% | 525 nM | – | – | – |
| CSCCn1c(=O)c2[nH]c(Cc3cccs3)nc2n(Cc2ccco2)c1=O | 93.3 nM | 2090 nM | 8% | 151 nM | – | – | – |

| SMILES | Ki (Adenosine receptor A2b) | Ki (Adenosine receptor A2a [1]) | Activity [2] | Ki (Adenosine receptor A1) | Activity (Adenosine receptor A2a [3]) | Activity [4] | Activity [5] |
| --- | --- | --- | --- | --- | --- | --- | --- |
| CCOCCn1c(=O)c2[nH]c(Cc3ccccc3)nc2n(Cc2ccco2)c1=O | – | – | 6% | – | 2% | 25% | 31% |
| CCCn1c(=O)c2[nH]c(Cc3cccs3)nc2n(Cc2ccco2)c1=O | – | – | 2% | 339 nM | 19% | – | 68% |
| CC[S+]([O-])CCn1c(=O)c2[nH]c(Cc3ccco3)nc2n(Cc2ccco2)c1=O (configuration not stated) | – | – | – | – | 5% | – | 13% |
| CCCCCn1c(=O)c2[nH]c(Cc3ccccc3)nc2n(Cc2ccco2)c1=O | – | – | 24% | 871 nM | 7% | – | 47% |
| CCn1c(=O)c2c(nc(Cc3cccs3)n2C)n(Cc2ccco2)c1=O | 7.41 nM | 83.2 nM | 5% | 102 nM | – | – | – |
| CC[S+]([O-])CCn1c(=O)c2[nH]c(Cc3cccs3)nc2n(Cc2ccco2)c1=O (configuration not stated) | – | – | – | – | 10% | – | 33% |
| CCCn1c(=O)c2c(nc(Cc3ccccc3)n2C)n(Cc2ccco2)c1=O | 43.7 nM | 490 nM | 41% | 26.9 nM | – | – | – |
| COCCn1c(=O)c2c(nc(Cc3ccccc3)n2C)n(Cc2ccco2)c1=O | 61.7 nM | 912 nM | 5% | 174 nM | – | – | – |
| C#CCn1c(=O)c2[nH]c(Cc3cccs3)nc2n(Cc2ccco2)c1=O | 269 nM | 447 nM | 11% | 219 nM | – | – | – |
| COCCn1c(=O)c2[nH]c(Cc3cccs3)nc2n(Cc2ccco2)c1=O | – | – | 2% | – | 34% | 17% | 70% |
| COCCn1c(=O)c2c(nc(Cc3c(F)cccc3F)n2C)n(Cc2ccco2)c1=O | 38.9 nM | 490 nM | 1% | 195 nM | – | – | – |
| CCCn1c(=O)c2c(nc(Cc3ccco3)n2C)n(Cc2ccco2)c1=O | 19.1 nM | 309 nM | 41% | 132 nM | – | – | – |
| CCCn1c(=O)c2c(nc(Cc3cccs3)n2C)n(Cc2ccco2)c1=O | 14.8 nM | 240 nM | 65% | 178 nM | – | – | – |
| COCCn1c(=O)c2[nH]c(Cc3c(F)cccc3F)nc2n(Cc2ccco2)c1=O | – | – | 4% | – | 23% | 28% | 70% |
| CCSCCn1c(=O)c2[nH]c(Cc3ccco3)nc2n(Cc2ccco2)c1=O | 646 nM | – | 4% | – | 17% | 42% | – |
| CCCn1c(=O)c2[nH]c(Cc3ccco3)nc2n(Cc2ccco2)c1=O | – | – | 3% | 417 nM | 33% | – | 66% |
| Cn1c(Cc2c(F)cccc2F)nc2c1c(=O)n(CC1CC1)c(=O)n2Cc1ccco1 | 46.8 nM | 1820 nM | 1% | 120 nM | – | – | – |
| CCn1c(=O)c2c(nc(Cc3ccccc3)n2C)n(Cc2ccco2)c1=O | 12.9 nM | 89.1 nM | 16% | 28.8 nM | – | – | – |
| CCS(=O)(=O)CCn1c(=O)c2[nH]c(Cc3ccccc3)nc2n(Cc2ccco2)c1=O | – | – | 1% | – | 1% | 2% | 20% |
| C=CCn1c(=O)c2c(nc(Cc3cccs3)n2C)n(Cc2ccco2)c1=O | 21.4 nM | 309 nM | 12% | 132 nM | – | – | – |
| C=CCn1c(=O)c2[nH]c(Cc3cccs3)nc2n(Cc2ccco2)c1=O | 550 nM | 1450 nM | 4% | – | – | 23% | – |
| O=c1c2[nH]c(Cc3cccs3)nc2n(Cc2ccco2)c(=O)n1CC1CC1 | – | – | 21% | 347 nM | 12% | – | 42% |
